Data on one compound can be found in ChEMBL document CHEMBL2429786, “New serotonin 5-HT1A receptor agonists endowed with antinociceptive activity in vivo” (J Med Chem, 2013).

The source made the active and inactive calls. The calls are words filed in the database; no cut-off is given here.

Data set [1] is filed under the species Homo sapiens. Description: Displacement of [3H]CGP54626 from GABAB receptor (unknown origin) at 1 uM after 120 mins.
The nature of data set [2]: Intrinsic clearance in Sprague-Dawley rat liver microsomes at 1 to 5 uM by HPLC-MS analysis. Format: ADME, Microsome. The following applies: read-out: CLH. Summed up:
(§1)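 Incubation mixtures pre-equilibrated at 37 °C with NADPH and MgCl2, then rat or human liver microsomes added to start the reaction. Aliquots were withdrawn and quenched at several time points, and percent parent remaining was measured by HPLC-MS and plotted against time. t1/2 was taken from the slope of peak area over time and used to calculate CLint.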

Data set [3] has as its target T1, 5-hydroxytryptamine receptor 3A (Rattus norvegicus, UniProt P35563).
T1 sequence (P35563 whole entry): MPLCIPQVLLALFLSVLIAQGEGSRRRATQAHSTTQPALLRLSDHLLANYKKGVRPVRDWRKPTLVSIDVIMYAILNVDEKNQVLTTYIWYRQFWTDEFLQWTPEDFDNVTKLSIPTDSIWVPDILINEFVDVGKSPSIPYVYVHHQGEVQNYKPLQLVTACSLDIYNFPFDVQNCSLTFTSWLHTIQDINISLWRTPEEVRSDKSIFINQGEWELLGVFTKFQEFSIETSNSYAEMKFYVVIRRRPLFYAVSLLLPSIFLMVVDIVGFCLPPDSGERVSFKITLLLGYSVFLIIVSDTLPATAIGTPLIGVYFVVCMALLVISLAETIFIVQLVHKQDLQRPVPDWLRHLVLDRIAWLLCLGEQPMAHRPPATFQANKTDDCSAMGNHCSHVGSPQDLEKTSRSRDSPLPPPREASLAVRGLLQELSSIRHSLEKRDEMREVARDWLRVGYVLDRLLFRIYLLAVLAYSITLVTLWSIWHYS
Kind of data set: Displacement of [3H]LY 278584 from 5-HT3 receptor in Sprague-Dawley rat cerebral cortex after 30 mins. In kind it is tissue-based.

The test system of a further data set is Mus musculus. Description: Antinociceptive activity in CD-1 mouse assessed as reduction of formalin-induced paw licking activity at 3 mg/kg, ip administered 15 mins prior to formalin-challenge measured after 5 mins. In kind it is functional, organism-based. Further details: dose 3 mg/kg.
Data set [4] has as its target T2, Muscarinic acetylcholine receptor M4 (Homo sapiens) (UniProt P08173).
T2 sequence (whole entry): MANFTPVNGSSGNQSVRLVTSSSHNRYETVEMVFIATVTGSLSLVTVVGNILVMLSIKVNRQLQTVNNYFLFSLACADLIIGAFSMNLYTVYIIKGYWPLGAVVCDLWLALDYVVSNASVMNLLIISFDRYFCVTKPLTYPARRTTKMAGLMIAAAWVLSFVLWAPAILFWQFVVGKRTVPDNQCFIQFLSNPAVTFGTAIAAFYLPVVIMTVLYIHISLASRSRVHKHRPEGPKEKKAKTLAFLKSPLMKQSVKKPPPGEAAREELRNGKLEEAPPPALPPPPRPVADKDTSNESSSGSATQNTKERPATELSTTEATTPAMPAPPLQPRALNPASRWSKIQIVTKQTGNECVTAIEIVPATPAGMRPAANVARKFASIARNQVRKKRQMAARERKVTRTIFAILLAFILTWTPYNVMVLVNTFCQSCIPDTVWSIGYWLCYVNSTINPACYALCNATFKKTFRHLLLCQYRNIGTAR
Kind of data set: Displacement of [3H]-4-DAMP from muscarinic M4 receptor (unknown origin) at 1 uM after 60 mins.

Data set [5] addresses Cannabinoid receptor 1 (Homo sapiens) (UniProt P21554). Kind of data set: Displacement of [3H]CP 55940 from CB1 receptor (unknown origin) at 1 uM after 120 mins.
For data set [6], the species on record is Homo sapiens. Description: Displacement of [3H]DADLE from delta2 opioid receptor (unknown origin) at 1 uM after 120 mins.
Data set [7] addresses 5-hydroxytryptamine receptor 2A (Rattus norvegicus, UniProt P14842). Kind of data set: Displacement of [3H]ketanserin from 5-HT2A receptor in Sprague-Dawley rat frontal cortex after 15 mins. Format: tissue-based.
In data set [8] the target is T3, Muscarinic acetylcholine receptor M2 (Homo sapiens) (UniProt P08172).
T3 sequence (whole entry): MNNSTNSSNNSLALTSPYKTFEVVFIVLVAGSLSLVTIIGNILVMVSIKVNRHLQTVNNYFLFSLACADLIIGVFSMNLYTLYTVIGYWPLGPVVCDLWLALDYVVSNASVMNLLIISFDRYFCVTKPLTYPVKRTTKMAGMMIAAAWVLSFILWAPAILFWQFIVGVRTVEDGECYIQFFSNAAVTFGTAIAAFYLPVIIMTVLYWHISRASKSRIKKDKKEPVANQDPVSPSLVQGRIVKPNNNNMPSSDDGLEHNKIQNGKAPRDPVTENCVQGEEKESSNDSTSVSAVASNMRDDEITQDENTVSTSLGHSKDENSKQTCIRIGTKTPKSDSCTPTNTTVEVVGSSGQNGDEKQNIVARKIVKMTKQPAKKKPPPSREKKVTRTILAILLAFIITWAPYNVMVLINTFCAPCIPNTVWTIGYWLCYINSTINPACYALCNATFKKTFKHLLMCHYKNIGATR
Description: Displacement of [3H]AF-DX 384 from muscarinic M2 receptor (unknown origin) at 1 uM after 60 mins.

Data set [9] addresses 5-hydroxytryptamine receptor 4 (Rattus norvegicus, UniProt Q62758). Kind of data set: Displacement of [3H]GR113808 from 5-HT4 receptor in Sprague-Dawley rat striatum after 30 mins.
A short description of data set [10]: Intrinsic clearance in human liver microsomes at 1 to 5 uM by HPLC-MS analysis. To be noted: read-out: CLH. Format: ADME, Microsome. An outline of the steps: as §1
Data set [11] concerns the target 5-hydroxytryptamine receptor 7 (Rattus norvegicus, UniProt P32305). Description: Displacement of [3H]-5-CT from 5-HT7 receptor in Sprague-Dawley rat hypothalamus after 120 mins.
Data set [12] addresses T4, 5-hydroxytryptamine receptor 1A (Homo sapiens, UniProt P08908).
T4 sequence (P08908 whole entry): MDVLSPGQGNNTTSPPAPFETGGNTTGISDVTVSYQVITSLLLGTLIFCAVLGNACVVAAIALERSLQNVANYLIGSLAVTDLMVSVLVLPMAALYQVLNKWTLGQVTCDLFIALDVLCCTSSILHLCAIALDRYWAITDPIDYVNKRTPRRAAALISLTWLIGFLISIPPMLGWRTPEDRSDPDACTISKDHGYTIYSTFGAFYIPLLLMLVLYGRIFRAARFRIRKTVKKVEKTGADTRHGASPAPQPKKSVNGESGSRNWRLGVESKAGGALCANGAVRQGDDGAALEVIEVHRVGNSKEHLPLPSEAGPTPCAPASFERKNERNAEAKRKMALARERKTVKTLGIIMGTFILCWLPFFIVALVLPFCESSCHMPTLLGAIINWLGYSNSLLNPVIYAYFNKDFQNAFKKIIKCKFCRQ
Description: Agonist activity at human 5-HT1A receptor expressed in human HeLa cells assessed as inhibition of forskolin-stimulated cAMP formation after 10 mins by RIA. Format: functional, cell-based.

The target of a further data set is CYP2D6 (Homo sapiens, UniProt P10635). Kind of data set: Inhibition of human recombinant microsomal CYP2D6 using {3-[2-(N,N-diethyl-N-methylamino)ethyl]-7-methoxy-4-methylcoumarin} as substrate assessed as remaining activity at 10 uM after 30 mins by spectrofluorimetric analysis relative to control. Format: ADME. The following applies: read-out: Activity.
Data set [13] is described as follows: Half life in Sprague-Dawley rat liver microsomes at 1 to 5 uM by HPLC-MS analysis. Format: ADME, Microsome. Summed up:
as §1

Chain of CYP2D6 (P10635 whole entry): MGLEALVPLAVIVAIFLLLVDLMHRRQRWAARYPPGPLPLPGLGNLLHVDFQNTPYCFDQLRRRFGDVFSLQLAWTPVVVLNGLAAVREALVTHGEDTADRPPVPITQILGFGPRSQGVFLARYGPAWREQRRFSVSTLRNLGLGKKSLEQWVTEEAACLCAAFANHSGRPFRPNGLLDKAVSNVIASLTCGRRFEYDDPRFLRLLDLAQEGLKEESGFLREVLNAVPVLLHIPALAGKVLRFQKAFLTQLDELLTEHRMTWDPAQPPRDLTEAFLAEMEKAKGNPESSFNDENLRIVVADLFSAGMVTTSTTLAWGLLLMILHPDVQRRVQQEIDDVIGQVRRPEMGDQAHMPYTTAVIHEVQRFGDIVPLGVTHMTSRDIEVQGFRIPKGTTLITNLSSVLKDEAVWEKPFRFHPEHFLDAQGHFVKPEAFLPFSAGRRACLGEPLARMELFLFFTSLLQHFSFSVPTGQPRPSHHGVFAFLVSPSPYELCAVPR
Chain of 5-hydroxytryptamine receptor 2A (P14842 whole entry): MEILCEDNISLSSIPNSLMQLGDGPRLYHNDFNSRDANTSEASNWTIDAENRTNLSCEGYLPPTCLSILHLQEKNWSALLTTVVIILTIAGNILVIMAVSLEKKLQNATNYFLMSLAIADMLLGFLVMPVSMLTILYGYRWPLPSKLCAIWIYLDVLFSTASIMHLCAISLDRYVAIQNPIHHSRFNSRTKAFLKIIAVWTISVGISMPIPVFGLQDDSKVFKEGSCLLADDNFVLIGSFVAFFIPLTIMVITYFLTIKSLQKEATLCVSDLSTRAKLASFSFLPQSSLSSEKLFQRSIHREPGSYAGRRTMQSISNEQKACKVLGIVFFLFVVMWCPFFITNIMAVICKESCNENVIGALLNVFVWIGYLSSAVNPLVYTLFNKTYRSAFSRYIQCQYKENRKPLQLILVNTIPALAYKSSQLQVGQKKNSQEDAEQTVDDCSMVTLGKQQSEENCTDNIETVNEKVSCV
Chain of 5-hydroxytryptamine receptor 4 (Q62758 whole entry): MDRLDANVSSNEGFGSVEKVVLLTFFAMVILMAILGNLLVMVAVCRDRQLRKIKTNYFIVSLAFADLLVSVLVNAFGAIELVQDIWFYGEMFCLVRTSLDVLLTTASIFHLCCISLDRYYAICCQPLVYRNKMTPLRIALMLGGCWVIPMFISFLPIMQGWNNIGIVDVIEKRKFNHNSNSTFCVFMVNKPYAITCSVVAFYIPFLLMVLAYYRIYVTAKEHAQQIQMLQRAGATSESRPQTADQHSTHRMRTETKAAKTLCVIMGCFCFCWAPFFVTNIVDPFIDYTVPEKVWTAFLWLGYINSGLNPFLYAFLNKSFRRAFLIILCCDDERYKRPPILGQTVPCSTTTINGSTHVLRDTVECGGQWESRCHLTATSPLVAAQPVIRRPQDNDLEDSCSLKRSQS
Chain of Cannabinoid receptor 1 (Homo sapiens) (P21554 whole entry): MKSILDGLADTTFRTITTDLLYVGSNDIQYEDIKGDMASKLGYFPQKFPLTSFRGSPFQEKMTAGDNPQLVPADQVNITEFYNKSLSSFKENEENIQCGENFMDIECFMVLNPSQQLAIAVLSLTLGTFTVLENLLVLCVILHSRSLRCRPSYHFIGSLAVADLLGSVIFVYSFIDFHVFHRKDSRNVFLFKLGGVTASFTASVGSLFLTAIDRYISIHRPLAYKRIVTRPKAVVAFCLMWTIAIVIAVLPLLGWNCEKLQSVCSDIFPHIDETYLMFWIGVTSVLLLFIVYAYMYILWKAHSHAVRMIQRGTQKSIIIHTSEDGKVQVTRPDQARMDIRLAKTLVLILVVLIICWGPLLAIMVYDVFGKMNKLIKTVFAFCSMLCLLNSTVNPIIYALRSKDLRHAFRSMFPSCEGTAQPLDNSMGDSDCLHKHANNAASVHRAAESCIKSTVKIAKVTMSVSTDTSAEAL
Chain of 5-hydroxytryptamine receptor 7 (P32305 whole entry): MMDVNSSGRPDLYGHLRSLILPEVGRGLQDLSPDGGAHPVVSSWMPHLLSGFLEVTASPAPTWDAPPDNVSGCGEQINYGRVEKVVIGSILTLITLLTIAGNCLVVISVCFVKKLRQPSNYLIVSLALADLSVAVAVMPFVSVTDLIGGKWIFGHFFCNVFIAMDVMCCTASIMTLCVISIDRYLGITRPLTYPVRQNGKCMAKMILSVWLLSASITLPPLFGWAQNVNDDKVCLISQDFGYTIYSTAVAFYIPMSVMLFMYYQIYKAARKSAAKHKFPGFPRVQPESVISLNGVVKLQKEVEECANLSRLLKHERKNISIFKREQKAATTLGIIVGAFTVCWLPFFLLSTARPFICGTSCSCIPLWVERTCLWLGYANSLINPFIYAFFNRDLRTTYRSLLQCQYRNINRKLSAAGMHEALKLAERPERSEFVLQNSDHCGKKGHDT

For `CCOc1ccccc1OCCNCCCCN1C(=O)C2CCCN2C1=O.Cl` (stereo not given), the inhibition entry (in the data set filed under Homo sapiens [1]; in [4]; in data set [5]; in the data set listed under Homo sapiens [6]; in data set [8]) was “inactive” each time. The CLint scaled at up to 5 µM worked out at 107 mL/min/kg in data set [2] and 3.5 mL/min/kg in data set [10]. The Ki in data set [3] is above 1000 nM; in [7], above 1000 nM; in [9], above 1000 nM; in data set [11], 16.9 nM. Further, the Activity entry with Mus musculus was “Active”. Also, in data set [12], the EC50 was found to be 19 nM. In addition, at CYP2D6, the activity at 0.5 h, 10 µM was determined as 18%. Moreover, in data set [13], the half-life at up to 5 µM turned out to be 13.1 min.
